{"data": "Measurements pooled from the literature", "note": "Lines come from different studies, so protocols differ."}
{"SMILES": "COC(=O)CN=c1scc(-c2ccccc2)n1-c1ccccc1C", "cell line": "Panc 02.03", "observed": "cell growth or viability", "technique": "MTT", "time": "72 h", "IC50": "> 100 µM"}
{"SMILES": "Nc1ccc(Cl)c[n+]1[Pt-2]([Cl])([Cl])[n+]1cc(Cl)ccc1N", "cell line": "BEAS-2B", "observed": "cell growth or viability", "technique": "MTT", "time": "48 h", "IC50": "6.33 µM"}
{"SMILES": "CC(C)=CCC[C@](C)(O)[C@H]1CC[C@]2(C)[C@@H]1[C@H](O)C[C@@H]1[C@@]3(C)CC[C@H](O[C@@H]4O[C@H](CO)[C@@H](O)[C@H](O)[C@H]4O[C@@H]4O[C@H](CO)[C@@H](O)[C@H](O)[C@H]4O)C(C)(C)[C@@H]3CC[C@]12C", "cell line": "BEAS-2B", "observed": "cell growth or viability", "technique": "MTT", "time": "72 h", "IC50": "> 100 µM"}
{"SMILES": "COc1cccc2c1C(=O)c1c(O)c3c(c(O)c1C2=O)C[C@@](O)(C(=O)CO)C[C@@H]3O[C@H]1C[C@H](N)[C@H](O)[C@H](C)O1", "cell line": "A2058", "observed": "cell growth or viability", "technique": "WST-1", "time": "72 h", "IC50": "0.04 µM"}
{"SMILES": "CC(C)C[C@H](NC(=O)[C@H](Cc1ccccc1)NC(=O)c1cnccn1)B(O)O", "cell line": "A2058", "observed": "cell growth or viability", "technique": "ATP luminescence", "IC50": "0.013 µM"}
{"SMILES": "COc1ccc2[nH]cc(C(=O)C(=O)CCCc3c[nH]c4ccccc34)c2c1", "cell line": "C4-2", "observed": "cell growth or viability", "technique": "MTT", "IC50": "> 100 µM"}
{"SMILES": "COc1cccc2c1C(=O)c1c(O)c3c(c(O)c1C2=O)C[C@@](O)(C(=O)CO)C[C@@H]3O[C@H]1C[C@H](N)[C@H](O)[C@H](C)O1", "cell line": "KATO III", "observed": "cell growth or viability", "technique": "MTT", "time": "48 h", "IC50": "0.71 µg/mL"}
{"SMILES": "COc1cccc(Oc2ccccc2NC(=O)CNC(=O)c2cccc3ccccc23)c1", "cell line": "SK-N-DZ", "observed": "cell growth or viability", "IC50": "0.288 µM"}
{"SMILES": "O=C1NCCc2[nH]c(-c3ccncc3)cc21", "cell line": "LOX IMVI", "observed": "cell growth or viability", "IC50": "3.58 µM"}
{"SMILES": "C=C(C)C(=O)Nc1ccc(-c2c(-c3ccc(Oc4nccc(C)n4)c(F)c3)c3c(N)ncnc3n2C)cc1", "cell line": "RT-112", "observed": "cell growth or viability", "technique": "ATP luminescence", "time": "96 h", "IC50": "0.212 µM"}
{"SMILES": "CCCCC/C=C\\C/C=C\\C/C=C\\C/C=C\\CCCC(=O)C(F)(F)F", "cell line": "MEL-JUSO", "observed": "cell growth or viability", "technique": "MTS", "time": "72 h", "IC50": "22.8 µM"}
{"SMILES": "CCOc1ccc(C(=O)NN=C2C=C(C(C)(C)C)C(=O)C(C(C)(C)C)=C2)cc1", "cell line": "human Fibroblast", "observed": "cell growth or viability", "technique": "resazurin", "time": "24 h", "IC50": "> 100 µM"}
{"SMILES": "Cc1c[nH]c(/C=C2\\C(=O)Nc3ccccc32)c1CCC(=O)O", "cell line": "RT-112", "observed": "cell growth or viability", "technique": "MTT", "time": "5 days", "IC50": "6 µM"}
{"SMILES": "CCN1C(=O)N(c2c(F)c(OC)cc(OC)c2F)Cc2cnc3[nH]c(CN4CCOCC4)cc3c21", "cell line": "KATO III", "observed": "cell growth or viability", "technique": "ATP luminescence", "time": "96 h", "IC50": "0.00148 µM"}
{"SMILES": "O=C(c1cc(Cc2n[nH]c(=O)c3ccccc23)ccc1F)N1CCN(C(=O)C2CC2)CC1", "cell line": "KATO III", "observed": "colony formation", "IC50": "2.43 µM"}
{"SMILES": "O=C(CNC(=O)c1cccc2ccccc12)Nc1ccccc1Oc1ccccc1", "cell line": "SK-N-DZ", "observed": "cell growth or viability", "IC50": "0.237 µM"}
{"SMILES": "COC(=O)CN=c1scc(-c2ccccc2)n1-c1ccccc1[N+](=O)[O-]", "cell line": "Panc 02.03", "observed": "cell growth or viability", "technique": "MTT", "time": "72 h", "IC50": "> 100 µM"}
{"SMILES": "CN(C)CC[C@@H](c1ccc(Cl)cc1)c1ccccn1", "cell line": "HN-6", "observed": "cell growth or viability", "time": "72 h", "IC50": "> 20 µM"}
{"SMILES": "CC(C)(C)C1=CC(=NNc2ccc(C#N)cc2)C=C(C(C)(C)C)C1=O", "cell line": "human Fibroblast", "observed": "cell growth or viability", "technique": "resazurin", "time": "24 h", "IC50": "> 100 µM"}
{"SMILES": "N=C(N)c1ccc(N=Nc2c(O)ccc3cc(O)ccc23)cc1", "cell line": "MDA-MB-468", "observed": "cell growth or viability", "technique": "MTT", "IC50": "20 µM"}
{"SMILES": "CCCCCCNC(=O)n1cc(F)c(=O)[nH]c1=O", "cell line": "C6", "observed": "cell growth or viability", "technique": "MTT", "time": "72 h", "IC50": "7 µM"}
{"SMILES": "O=C1c2cccc(O)c2C(=O)c2c(O)cc(CO)cc21", "cell line": "HK-2", "observed": "cell growth or viability", "technique": "MTT", "time": "24 h", "IC50": "> 500 µM"}
{"SMILES": "CCCCc1ccc2[nH]c(NC(=O)OC)nc2c1", "cell line": "HN-6", "observed": "cell growth or viability", "time": "72 h", "IC50": "0.126 µM"}
{"SMILES": "CCN1CCN(c2ccc(Nc3cc(N(C)C(=O)Nc4c(Cl)c(OC)cc(OC)c4Cl)ncn3)cc2)CC1", "cell line": "RT-112", "observed": "cell growth or viability", "technique": "ATP luminescence", "time": "96 h", "IC50": "0.0117 µM"}
{"SMILES": "COc1cc(Nc2nccc(-c3cnn4nc(OC)ccc34)n2)cc(C(F)(F)F)c1", "cell line": "RERF-LC-Ad2", "observed": "cell growth or viability", "technique": "ATP luminescence", "IC50": "0.36 µM"}
{"SMILES": "COc1cc2nc(N3CCN(C(=O)c4ccco4)[C@H]4CCCC[C@H]43)nc(N)c2cc1OC (racemic)", "cell line": "HN-6", "observed": "cell growth or viability", "time": "72 h", "IC50": "15.6 µM"}
{"SMILES": "CC1(C)CC[C@]2(C(=O)O)CC[C@]3(C)C(=CC[C@@H]4[C@@]5(C)CC[C@H](O)C(C)(C)[C@@H]5CC[C@]43C)[C@@H]2C1", "cell line": "SGC-7901", "observed": "cell growth or viability", "technique": "MTT", "time": "48 h", "IC50": "52.7 µM"}
{"SMILES": "O=C1Nc2ccc(Cl)cc2[C@@](C#CC2CC2)(C(F)(F)F)O1", "cell line": "HN-6", "observed": "cell growth or viability", "time": "72 h", "IC50": "18.7 µM"}
{"SMILES": "Cc1cc(O)c2c(c1)C(=O)c1cccc(O)c1C2=O", "cell line": "HK-2", "observed": "cell growth or viability", "technique": "MTT", "time": "24 h", "IC50": "> 500 µM"}
{"SMILES": "Cn1cc(C(=O)C(=O)NCCc2c[nH]c3ccccc23)c2ccccc21", "cell line": "C4-2", "observed": "cell growth or viability", "technique": "MTT", "IC50": "> 100 µM"}
{"SMILES": "CCN(CC)CCNC(=O)COc1ccc(OC)cc1", "cell line": "HN-6", "observed": "cell growth or viability", "time": "72 h", "IC50": "> 20 µM"}
{"SMILES": "O=C(O)c1cc(O)c2c(c1)C(=O)c1cccc(O[C@@H]3O[C@H](CO)[C@@H](O)[C@H](O)[C@H]3O)c1C2=O", "cell line": "HK-2", "observed": "cell growth or viability", "technique": "MTT", "time": "24 h", "IC50": "> 500 µM"}
{"SMILES": "CC(C)C(=O)SCCCCCCC(=O)Nc1nc(-c2ccccc2)cs1", "cell line": "HN-6", "observed": "cell growth or viability", "time": "72 h", "IC50": "5.9 µM"}
{"SMILES": "O=C(NCCc1c[nH]c2ccccc12)C(=O)c1c[nH]c2ccc(F)cc12", "cell line": "C4-2", "observed": "cell growth or viability", "technique": "MTT", "IC50": "> 100 µM"}
{"SMILES": "Clc1ccc2c(c1)N=C(N1CCNCC1)c1ccccc1N2", "cell line": "HN-6", "observed": "cell growth or viability", "time": "72 h", "IC50": "> 20 µM"}
{"SMILES": "CS(=O)(=Nc1ccc(Br)cc1)c1c[nH]c2ccccc12 (centres unmarked)", "cell line": "C4-2", "observed": "cell growth or viability", "technique": "MTT", "time": "48 h", "IC50": "> 40 µM"}
{"SMILES": "CC(C)(C=O)Cc1cc(C(C)(C)C)c(O)c(C(C)(C)C)c1", "cell line": "HN-6", "observed": "cell growth or viability", "time": "72 h", "IC50": "> 20 µM"}
{"SMILES": "O=C(CNC(=O)c1cccc2ccccc12)Nc1ccccc1Oc1cccc(O)c1", "cell line": "SK-N-DZ", "observed": "cell growth or viability", "IC50": "0.539 µM"}
